Fibroblast inh: blocks proliferation of human lung fibroblasts; LL 47 human lung fibroblast viability, ATP luminescence; stronger effect = lower value; viability, % at 10 µM; 1.1% of 85,000 active;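 active means viability at or below 50% in the single dose screen; inactive means viability above 50%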;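 further: compound exposure lasted 72 h before the ATP readout; 100% = median luminescence of untreated cell-only wells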
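Test system: LL 47 human lung fibroblasts; Quantity: 1,150 cells/well; Buffer or medium: IMEM plus 15% FBS; Dosing: tenfold compound dosing solution, DMSO at 0.1%; Timing: overnight cell rest, 72 h compound treatment at 37 °C; Detection: ATP-based CellTiter-Glo luminescent readout; Read-out basis: viability percentage against median untreated-cell control; Controls: cell-only wells, no compound.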
HUVEC prolif 384: inhibitors of human endothelial cell proliferation | viability, % at 10 µM (by protocol) | AID 648 | 1.1% of 86,000 active | HUVEC proliferation, CellTiter-Glo luminescence, 72 h; stronger effect = lower value;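 active means viability at or below 30%; inactive means viability above 30%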;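 further: 100% = median luminescence of DMSO-only cell control wells on each plate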
H69AR growth 86K: blocks growth of human H69AR lung tumor cells. viability, % at 10 µM. 6% of 85,000 active. H69AR lung tumor viability, ATP luminescence, 72 h; stronger effect = lower value. AID 598;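 active means viability at or below 40%; inactive means viability above 40%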;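 further: multidrug resistant small cell line overexpressing MRP-1 efflux transporter; 100% = mean luminescence of untreated control wells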
PTK2B oligo ant: Pyk2 (human) oligomerization antagonism | Q293 cells, Pyk2 FERM NanoBiT luminescence; stronger effect = lower value | 0.83% of 99,000 active | Q14289 | z-score (the deposit names both 25 µM and 10 µM);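 active means Z-score of -3 or lower, scaled per plate to the spread of control and sample wells; inactive means z-score above -3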;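 further: negative z-score means lost luminescence so less FERM oligomerization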
Target sequence (Q14289 whole entry, looked up): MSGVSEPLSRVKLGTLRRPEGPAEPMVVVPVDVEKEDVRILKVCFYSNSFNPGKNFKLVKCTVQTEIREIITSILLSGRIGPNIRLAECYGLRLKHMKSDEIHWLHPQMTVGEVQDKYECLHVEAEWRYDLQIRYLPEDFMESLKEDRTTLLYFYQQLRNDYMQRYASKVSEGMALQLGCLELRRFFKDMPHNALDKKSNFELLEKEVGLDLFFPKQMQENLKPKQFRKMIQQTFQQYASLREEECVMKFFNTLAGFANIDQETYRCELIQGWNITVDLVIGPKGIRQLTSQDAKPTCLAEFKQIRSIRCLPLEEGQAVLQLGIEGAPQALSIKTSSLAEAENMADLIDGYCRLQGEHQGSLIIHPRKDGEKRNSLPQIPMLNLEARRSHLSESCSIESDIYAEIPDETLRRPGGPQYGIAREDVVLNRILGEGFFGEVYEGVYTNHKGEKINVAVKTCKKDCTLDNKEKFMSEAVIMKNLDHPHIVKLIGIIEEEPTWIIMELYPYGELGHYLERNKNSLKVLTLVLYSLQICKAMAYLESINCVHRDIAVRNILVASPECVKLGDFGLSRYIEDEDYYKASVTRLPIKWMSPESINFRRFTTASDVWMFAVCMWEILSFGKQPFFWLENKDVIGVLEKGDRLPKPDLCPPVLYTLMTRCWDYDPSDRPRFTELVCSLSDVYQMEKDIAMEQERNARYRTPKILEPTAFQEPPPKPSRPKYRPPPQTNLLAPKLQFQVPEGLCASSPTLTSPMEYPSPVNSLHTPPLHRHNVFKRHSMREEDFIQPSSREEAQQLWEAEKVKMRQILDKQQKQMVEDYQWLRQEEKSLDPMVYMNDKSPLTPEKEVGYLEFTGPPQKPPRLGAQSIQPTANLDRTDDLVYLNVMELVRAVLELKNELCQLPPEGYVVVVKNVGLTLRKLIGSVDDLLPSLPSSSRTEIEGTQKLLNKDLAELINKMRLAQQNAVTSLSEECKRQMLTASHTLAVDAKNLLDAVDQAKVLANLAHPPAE
Jurkat viability: cytotoxicity toward Jurkat cells. Jurkat E6.1 viability, ATP luminescence, 48 h. inhibition, % at 4 µM. 1.2% of 56,000 active. AID 463;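 active means inhibition above the mean inhibition of all tested compounds plus 3 SD, cut at about 28% in these data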
cytoskel mod: modifiers of cytoskeleton assembly; HUVEC TNFa F-actin phalloidin imaging, high content; inhibition, % at 2 µM; 0.18% of 91,000 active; AID 836;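 active means inhibition above the batch mean plus 3 SD and confirmed as a hit by visual image inspection, cut at about 30% in these data, passing the limit was not always enough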
* hit, by the source's call; nt = no result shown. Only some compounds are listed: those with a hit (about 6% of all), similar ones and a draw of the others.

SMILES | Fibroblast inh | HUVEC prolif 384 | H69AR growth 86K | PTK2B oligo ant | Jurkat viability | cytoskel mod
CCOc1cc(NC(=O)C2CC2)c(OCC)cc1NC(=O)c1ccccn1 | 106 | 95 | nt | -3.2* | -11 | -22
Cc1ccc(N(CC(=O)O)S(C)(=O)=O)cc1Cl | 101 | 89 | 97 | 0.4 | 3 | 4
O=C(NCCSc1c[nH]c2ccccc12)c1ccc(Br)o1 | 100 | 80 | 57 | nt | 38* | 2
CCOC(=O)CNC(=O)c1cc(C)oc1C | 110 | 97 | 100 | nt | -8 | -10
CCN(CC1COc2ccccc2O1)C(=S)Nc1ccccc1 (centres undefined) | nt | nt | nt | -0.63 | nt | 20
CC(C)(C)NS(=O)(=O)c1ccc(NS(C)(=O)=O)cc1 | 104 | 99 | 104 | 1.1 | nt | 3
CCn1c2ccccc2c2nc3cc(S(=O)(=O)N4CCOCC4)ccc3nc21 | 84 | 90 | 6.1* | -1.6 | 3 | 0
CN(c1cccc(Cl)c1)S(=O)(=O)c1cccc(C(=O)NC2=NCCS2)c1 | 100 | 89 | 40* | -2.2 | nt | -19
CC1(C)CC(=O)C2=C(C1)OC1=C(C(=O)CC(C)(C)C1)C2c1ccc(O)cc1O | 17* | 25* | 2.2* | -0.77 | 96* | -16
c1ccc(C2c3c(ccc4ccccc34)Oc3ncn4nc(-c5ccco5)nc4c32)cc1 (centres undefined) | nt | nt | nt | -0.54 | nt | nt
Cc1ccc(OCc2nc(-c3ccccn3)n[nH]2)cc1 | 100 | 82 | 33* | 0.43 | nt | 3
Cc1ccc(Cl)cc1N1CCN(Cc2nc3c(c(=O)[nH]c(=O)n3C)n2Cc2ccccc2F)CC1 | 85 | 42 | 19* | nt | 6 | nt
CC(=O)N1CCc2cc(S(=O)(=O)NCCC3=CCCCC3)ccc21 | 93 | 34 | 101 | 1.8 | nt | -1
CCCCN(CCCC)S(=O)(=O)c1ccc(C(=O)Nc2nnc(COC)o2)cc1 | 67 | 34 | 27* | -1.9 | 18 | -4
O=c1[nH]c(CN2CCN(C/C=C/c3ccccc3)CC2)nc2cc(Cl)ccc12 | 82 | 28* | 88 | 0.3 | 7 | -52
CCCOc1ccc2ccccc2c1/C=N/n1c(C)nnc1-n1nc(C)cc1C | 55 | 54 | 24* | -0.36 | 82* | -11
Cc1cc(N(C)Cc2ccccc2)nc(-c2ccccc2)n1 | 80 | 63 | 24* | -0.5 | nt | 6
CCC(Oc1nc2ccccc2nc1-c1ccccc1NC(C)=O)C(=O)c1ccccc1 (centres undefined) | nt | nt | nt | -2.8 | nt | -13
Cc1ccnc2ccc(-c3nc4ccccc4o3)cc12 | 73 | 30* | 60 | -1.8 | -4 | -10
COC(=O)C(CC(=O)c1ccc(Br)cc1)n1ccnc1 (centres undefined) | 28* | 69 | 88 | nt | 0 | 0
CNC(=O)/C(C#N)=c1\s/c(=C/C(=O)OC)c(=O)n1-c1ccccc1 | 98 | 91 | 60 | -0.83 | nt | 19
O=S(=O)(Nc1ccc2c(c1)OCCO2)c1ccc(F)cc1 | 94 | 98 | 104 | -1.2 | nt | -5
CCOc1ccccc1N1CCN(Cc2cccc(OC)c2O)CC1 | 101 | 108 | 88 | -0.39 | 4 | -5
Cc1nc(C)c(-c2csc(Nc3cccnc3)n2)s1 | 31* | 66 | 50 | -0.52 | -3 | 0
COc1cc(CNc2ccccc2SC)ccc1O | nt | 88 | 27* | 1.6 | -1 | 11
SMILES | Fibroblast inh | HUVEC prolif 384 | H69AR growth 86K | PTK2B oligo ant | Jurkat viability | cytoskel mod
Cc1ccc(CSc2nc3ccccc3c(=O)n2Cc2ccco2)cc1 | 95 | 88 | 83 | -0.65 | nt | -14
O=C(c1ccc(F)cc1)C(CCCCCC(CN1CCOCC1)C(=O)c1ccc(F)cc1)CN1CCOCC1 (centres undefined) | 89 | 56 | 23* | nt | nt | 0
C=CCOC(=O)C1=C(C)NC(SCC(=O)Nc2nccs2)=C(C#N)C1c1cccs1 (centres undefined) | 95 | 18* | 28* | -2.8 | nt | -26
O=C(Nc1ccc2nc(-c3ccco3)[nH]c2c1)c1ccco1 | 96 | 92 | 81 | 0.56 | nt | 2
COc1ccc(/C=N/n2cc(-c3ccccc3)nc2N)cc1 | 82 | 59 | 18* | 1.3 | -2 | nt
COc1ccc(C2CC(c3ccccc3)n3nc(NC(=O)c4cccs4)nc3N2)cc1 (centres undefined) | 95 | 97 | 67 | -2.9 | 4 | 3
Cc1cc2ncn(S(=O)(=O)c3ccc(S(=O)(=O)N4CCCCCC4)cc3)c2cc1C | 98 | 89 | 35* | -0.82 | nt | 11
CCN(CC(=O)NCc1ccccn1)S(=O)(=O)c1ccc(Cl)cc1 | 102 | 94 | 100 | 0.2 | -1 | 6
CN=C1CC(C)(C)CC(=O)/C1=C(/O)CCC(=O)NC | 93 | 85 | 114 | -0.12 | 1 | -5
O=C1C2ON(c3ccc(Cl)cc3)C(c3ccco3)C2C(=O)N1c1ccccc1 (centres undefined) | 98 | 91 | 80 | 0.42 | -4 | -11
COc1cc(NC(=O)Nc2ccccc2)c(OC)cc1NC(=O)CN1CCCCC1 | 96 | 12* | 41 | 0.21 | -5 | 10
